Values joined by “and” are separate entries in the source; they are usually repeats but may differ in a detail not shown here. Identical values can stand only once.
Test system: HEK-293T
Test: Multiplex assay against HEK293T
Format: toxicity, cell-based
Conditions: human
Outline: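 Per cents of healthy-nucleus cells form the tubulin, mitochondrial-mass and membrane-permeability phenotype values. Live cells were stained at seeding with Hoechst33342, BioTracker Green Microtubule Cytoskeleton Dye, MitoTracker Red and Annexin V Alexa Fluor 680. After compound addition they were imaged on a CQ1 microscope at 37°C and 5% CO2, and CellPathfinder machine-learning gating split them into Hoechst high-intensity objects or normal cells, normal cells into healthy, pyknosed or fragmented nuclei, and pyknosed cells into mitotic or apoptotic.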

[1] = 12 h, 1 µM, compound concentration 1 uM
[2] = 12 h, 10 µM, compound concentration 10 uM
[3] = 24 h, 1 µM, compound concentration 1 uM
[4] = 24 h, 10 µM, compound concentration 10 uM
[5] = 48 h, 1 µM, compound concentration 1 uM
[6] = 48 h, 10 µM, compound concentration 10 uM

SMILES: O=C1NC(NC23CC4CC(CC(C4)C2)C3)=N/C1=C\c1ccc2ncsc2c1
- Population Apoptotic (%) [1]: 29.13% and 49.03%
- Population Fragmented Nuclei (%) [1]: 8.91% and 6.01%
- Population Hoechst High Intensity Objects (%) [1]: 6.05% and 0.54%
- Population Membrane Permeable-Phenotype (%) [1]: 1.75% and 0%
- Population Mitochondria Different-Phenotype (%) [1]: 15.79% and 5.88%
- Population Mitotic Cells (%) [1]: 70.87% and 50.97%
- Population Normal (%) [1]: 93.95% and 99.46%
- Population Pyknosed Nuclei (%) [1]: 62.87% and 84.7%
- Population Tubulin-Different-Phenotype (%) [1]: 17.54% and 23.53%
- Total Cell Count [1]: 215 and 184
- Population Apoptotic (%) [2]: 29.21% and 56.72%
- Population Fragmented Nuclei (%) [2]: 84.08% and 93.38%
- Population Healthy Nuclei (%) [2]: 3.91% and 2.86%
- Population Hoechst High Intensity Objects (%) [2]: 21.42% and 7.86%
- Population Membrane Permeable-Phenotype (%) [2]: 0%
- Population Mitochondria Different-Phenotype (%) [2]: 0%
- Population Mitotic Cells (%) [2]: 70.79% and 43.28%
- Population Normal (%) [2]: 78.58% and 92.14%
- Population Pyknosed Nuclei (%) [2]: 12.01% and 3.76%
- Population Tubulin-Different-Phenotype (%) [2]: 0%
- Total Cell Count [2]: 943 and 1934
- Population Apoptotic (%) [3]: 59.35% and 52.46%
- Population Fragmented Nuclei (%) [3]: 10.75% and 5.21%
- Population Healthy Nuclei (%) [3]: 23.12% and 8.06%
- Population Hoechst High Intensity Objects (%) [3]: 4.62% and 0%
- Population Membrane Permeable-Phenotype (%) [3]: 6.98% and 5.88%
- Population Mitochondria Different-Phenotype (%) [3]: 4.65% and 0%
- Population Mitotic Cells (%) [3]: 40.65% and 47.54%
- Population Normal (%) [3]: 95.38% and 100%
- Population Pyknosed Nuclei (%) [3]: 66.13% and 86.73%
- Population Tubulin-Different-Phenotype (%) [3]: 16.28% and 11.76%
- Total Cell Count [3]: 195 and 211
- Population Apoptotic (%) [4]: 30% and 40.21%
- Population Fragmented Nuclei (%) [4]: 85.18% and 91.28%
- Population Healthy Nuclei (%) [4]: 4.04% and 1.95%
- Population Hoechst High Intensity Objects (%) [4]: 21.4% and 9.41%
- Population Membrane Permeable-Phenotype (%) [4]: 3.33% and 0%
- Population Mitochondria Different-Phenotype (%) [4]: 0%
- Population Mitotic Cells (%) [4]: 70% and 59.79%
- Population Normal (%) [4]: 78.6% and 90.59%
- Population Pyknosed Nuclei (%) [4]: 10.78% and 6.76%
- Population Tubulin-Different-Phenotype (%) [4]: 0% and 3.57%
- Total Cell Count [4]: 944 and 1583
- Population Apoptotic (%) [5]: 47.65% and 48.67%
- Population Fragmented Nuclei (%) [5]: 14.23% and 10.83%
- Population Healthy Nuclei (%) [5]: 14.64% and 17.2%
- Population Hoechst High Intensity Objects (%) [5]: 2.85% and 0.63%
- Population Membrane Permeable-Phenotype (%) [5]: 0% and 3.7%
- Population Mitochondria Different-Phenotype (%) [5]: 40% and 33.33%
- Population Mitotic Cells (%) [5]: 52.35% and 51.33%
- Population Normal (%) [5]: 97.15% and 99.37%
- Population Pyknosed Nuclei (%) [5]: 71.13% and 71.97%
- Population Tubulin-Different-Phenotype (%) [5]: 25.71% and 48.15%
- Total Cell Count [5]: 246 and 158
- Population Apoptotic (%) [6]: 35.64% and 60.49%
- Population Fragmented Nuclei (%) [6]: 84.47% and 93.33%
- Population Healthy Nuclei (%) [6]: 3.18% and 1.42%
- Population Hoechst High Intensity Objects (%) [6]: 23.26% and 9.23%
- Population Membrane Permeable-Phenotype (%) [6]: 0%
- Population Mitochondria Different-Phenotype (%) [6]: 0%
- Population Mitotic Cells (%) [6]: 64.36% and 39.51%
- Population Normal (%) [6]: 76.74% and 90.77%
- Population Pyknosed Nuclei (%) [6]: 12.35% and 5.25%
- Population Tubulin-Different-Phenotype (%) [6]: 0%
- Total Cell Count [6]: 1066 and 1701

SMILES: NC1=NC(=O)/C(=C2\CCNC(=O)c3[nH]c4ccccc4c32)N1
- Population Apoptotic (%) [1]: 13.33% and 11.21%
- Population Fragmented Nuclei (%) [1]: 2.11% and 2.19%
- Population Hoechst High Intensity Objects (%) [1]: 0.52% and 0%
- Population Membrane Permeable-Phenotype (%) [1]: 0.85% and 3.7%
- Population Mitotic Cells (%) [1]: 86.67% and 88.79%
- Population Normal (%) [1]: 99.48% and 100%
- Population Pyknosed Nuclei (%) [1]: 35.62% and 78.1%
- Total Cell Count [1]: 381 and 137
- Population Apoptotic (%) [2]: 8.93% and 12.5%
- Population Fragmented Nuclei (%) [2]: 2.8% and 2.1%
- Population Hoechst High Intensity Objects (%) [2]: 0%
- Population Membrane Permeable-Phenotype (%) [2]: 1% and 0%
- Population Mitochondria Different-Phenotype (%) [2]: 33.83% and 15%
- Population Mitotic Cells (%) [2]: 91.07% and 87.5%
- Population Normal (%) [2]: 100%
- Population Pyknosed Nuclei (%) [2]: 34.78% and 83.92%
- Total Cell Count [2]: 322 and 143
- Population Apoptotic (%) [3]: 12% and 13.98%
- Population Fragmented Nuclei (%) [3]: 1.99% and 1.92%
- Population Healthy Nuclei (%) [3]: 77.28% and 38.46%
- Population Hoechst High Intensity Objects (%) [3]: 0%
- Population Membrane Permeable-Phenotype (%) [3]: 0.86% and 3.33%
- Population Mitochondria Different-Phenotype (%) [3]: 12.45% and 11.67%
- Population Mitotic Cells (%) [3]: 88% and 86.02%
- Population Normal (%) [3]: 100%
- Population Pyknosed Nuclei (%) [3]: 20.73% and 59.62%
- Population Tubulin-Different-Phenotype (%) [3]: 11.37% and 1.67%
- Population Apoptotic (%) [4]: 14.91% and 16%
- Population Fragmented Nuclei (%) [4]: 1.32% and 5.13%
- Population Healthy Nuclei (%) [4]: 73.68% and 30.77%
- Population Hoechst High Intensity Objects (%) [4]: 0%
- Population Membrane Permeable-Phenotype (%) [4]: 0.89% and 6.25%
- Population Mitochondria Different-Phenotype (%) [4]: 13.69% and 18.75%
- Population Mitotic Cells (%) [4]: 85.09% and 84%
- Population Normal (%) [4]: 100%
- Population Pyknosed Nuclei (%) [4]: 25% and 64.1%
- Population Tubulin-Different-Phenotype (%) [4]: 10.42% and 4.17%
- Total Cell Count [4]: 456 and 156
- Population Apoptotic (%) [5]: 9.77% and 15.52%
- Population Fragmented Nuclei (%) [5]: 3.77% and 1.5%
- Population Healthy Nuclei (%) [5]: 86.2% and 69.5%
- Population Hoechst High Intensity Objects (%) [5]: 0.08% and 0%
- Population Membrane Permeable-Phenotype (%) [5]: 3.85% and 3.6%
- Population Mitochondria Different-Phenotype (%) [5]: 10.94% and 10.79%
- Population Mitotic Cells (%) [5]: 90.23% and 84.48%
- Population Normal (%) [5]: 99.92% and 100%
- Population Pyknosed Nuclei (%) [5]: 10.03% and 29%
- Population Apoptotic (%) [6]: 6.19% and 12.05%
- Population Fragmented Nuclei (%) [6]: 2.47% and 2.35%
- Population Healthy Nuclei (%) [6]: 85.57% and 58.69%
- Population Hoechst High Intensity Objects (%) [6]: 0.25% and 0.93%
- Population Membrane Permeable-Phenotype (%) [6]: 2.16% and 0.8%
- Population Mitochondria Different-Phenotype (%) [6]: 22.48% and 16.8%
- Population Mitotic Cells (%) [6]: 93.81% and 87.95%
- Population Normal (%) [6]: 99.75% and 99.07%
